The values that follow come from ChEMBL document CHEMBL5331120, “Stapled β-Hairpin Antimicrobial Peptides with Improved Stability and Activity against Drug-Resistant Gram-Negative Bacteria” (J Med Chem, 2023).

The test system of data set [1] is Escherichia coli. The data set can be described thus: Antimicrobial activity against colistin/carbapenem resistant Escherichia coli clinical isolate R3 harboring NDM-7 and OXA-181 gene assessed as fold reduction in MIC incubated for 18 hrs by broth microdilution method. It counts as functional.
For data set [2], the system named is Escherichia coli. The data set can be described thus: Antimicrobial activity against Escherichia coli ATCC 25922 assessed as inhibition of bacterial growth incubated for 18 hrs by broth microdilution method. It counts as functional. Summed up:
(§1)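 Standard broth microdilution in MHB. Overnight culture (37 °C, 120 rpm) adjusted to OD600 0.07 and diluted 1000× to 3 × 10^5 CFU/mL. Peptides serially diluted in triplicate, 18 h at 37 °C with 120 rpm shaking. Growth read as OD600; MIC is the lowest concentration with no visible growth. Colistin served as control for Gram-negatives, vancomycin for S. aureus.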

Data set [3] deals with Pseudomonas aeruginosa. The data set can be described thus: Antimicrobial activity against Pseudomonas aeruginosa ATCC 9027 assessed as inhibition of bacterial growth incubated for 18 hrs by broth microdilution method. It counts as functional. Summed up:
as §1
(In general: In broth dilution the organism is exposed to a series of concentrations in liquid medium.)

For data set [4], the system named is Escherichia coli. The data set can be described thus: Antimicrobial activity against Escherichia coli ATCC 25922 assessed as inhibition of bacterial growth incubated for 18 hrs in presence of 10% fetal bovine serum by broth microdilution method. It counts as functional, organism-based. The procedure, abridged: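 E. coli broth microdilution in MHB containing 10% fetal bovine serum. Inoculum 3 × 10^5 CFU/mL, diluted from an OD600 0.07 suspension. Incubated 18 h at 37 °C with 120 rpm shaking, OD600 read, triplicates. Fold change in MIC calculated against control MIC.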

In data set [5] the test system is Escherichia coli. The data set can be described thus: Antimicrobial activity against colistin resistant Escherichia coli clinical isolate R1 harboring mcr-1 gene assessed as fold reduction in MIC incubated for 18 hrs by broth microdilution method. It counts as functional.
For data set [6], the system named is Escherichia coli. The data set can be described thus: Antimicrobial activity against Escherichia coli ATCC 25922 assessed as inhibition of bacterial growth compound pretreated for 1 hr with trypsin and measured after 18 hrs by broth microdilution method. It counts as functional, organism-based. The procedure, abridged:
(§2)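 Peptide incubated with trypsin at a 1:2000 trypsin/peptide molar ratio (e.g., 1 mM peptide with 0.5 μM trypsin), 37 °C, 1 h. Reaction stopped at 80 °C for 10 min, then serially diluted against E. coli in MHB broth microdilution. Inoculum 3 × 10^5 CFU/mL, 37 °C, 120 rpm, 18 h, read by OD600, triplicates. Fold change in MIC taken versus untreated control.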

The test system of data set [7] is Staphylococcus aureus. The data set can be described thus: Antimicrobial activity against Staphylococcus aureus ATCC 29737 assessed as inhibition of bacterial growth incubated for 18 hrs by broth microdilution method. It counts as functional, organism-based. The procedure, abridged: as §1
The subject of data set [8] is Erythrocyte. The data set can be described thus: Hemolytic activity in human RBC upto 128 uM incubated for 1 hr by absorbance based analysis. It counts as toxicity, cell-based. Summed up: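 Washed human RBCs from healthy volunteers at 4% in PBS. Peptide at 4–128 μM, 37 °C for 1 h. Supernatant after 1000g, 10 min spin read at OD540. 1% Triton X-100 gave full lysis; % hemolysis derived and HC50 estimated.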

Data set [9] concerns Escherichia coli. The data set can be described thus: Antimicrobial activity against colistin/carbapenem resistant Escherichia coli clinical isolate R2 harboring mcr-1 and NDM-1 gene assessed as fold reduction in MIC incubated for 18 hrs by broth microdilution method. It counts as functional.
For data set [10], the system named is Escherichia coli. The data set can be described thus: Antimicrobial activity against colistin resistant Escherichia coli clinical isolate R1 harboring mcr-1 gene assessed as inhibition of bacterial growth incubated for 18 hrs by broth microdilution method. It counts as functional, organism-based. Summed up: (§3)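 Overnight MHB culture (37 °C, 120 rpm) adjusted to OD600 0.07 (~10^8 CFU/mL), then diluted 1000× to 3 × 10^5 CFU/mL. Peptides serially diluted with the bacterial suspension in triplicate, shaken at 37 °C, 120 rpm for 18 h, then OD600 read. MIC is the lowest concentration with no visible growth. Colistin as positive control.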

Data set [11] concerns Escherichia coli. The data set can be described thus: Antimicrobial activity against colistin/carbapenem resistant Escherichia coli clinical isolate R2 harboring mcr-1 and NDM-1 gene assessed as inhibition of bacterial growth incubated for 18 hrs by broth microdilution method. It counts as functional, organism-based. Summed up:
as §3

Data set [12] deals with Trypsin (Homo sapiens, UniProt P07477+P07478+P35030). The data set can be described thus: Stability of compound assessed as trypsin (unknown origin) mediated compound degradation by measuring parent compound remaining measured after 1.5 hrs by RP-HPLC analysis. It counts as ADME, protein assay. The procedure, abridged:
(§4)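 Peptide with trypsin at a 1:2000 trypsin/peptide molar ratio, 37 °C, sampled at 15, 30, 60 and 90 min. Reaction stopped with an equal volume of 50% acetonitrile/1% TFA. Analysed on C18 RP-HPLC with UV at 220 nm; intact peptide given as % of AUC.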

Data set [13] deals with Escherichia coli. The data set can be described thus: Antimicrobial activity against Escherichia coli ATCC 25922 assessed as fold increase in MIC compound pretreated for 1 hr with trypsin and measured after 18 hrs by broth microdilution method relative to control. It counts as functional. The conditions noted are these: trypsin pretreatment 1 hr; MIC measured after 18 hrs. Summed up: as §2

The nature of data set [14]: Stability of compound assessed as trypsin (unknown origin) mediated compound degradation by measuring parent compound remaining measured after 1 hr by RP-HPLC analysis. It counts as ADME, protein assay. The conditions noted are these: human, read-out: Stability. Summed up:
as §4

Data set [15] deals with Escherichia coli. The data set can be described thus: Antimicrobial activity against colistin/carbapenem resistant Escherichia coli clinical isolate R3 harboring NDM-7 and OXA-181 gene assessed as inhibition of bacterial growth incubated for 18 hrs by broth microdilution method. It counts as functional, organism-based.

Structures are written as SMILES. Values after ≈ are worked out from the molar mass of the structure shown. Active and inactive are the calls of the source.

Consider `CC(C)C[C@@H]1NC(=O)[C@H](CCCCN)NC(=O)[C@@H]2CC/C=C/CC[C@H](NC(=O)[C@H](CCCCN)NC(=O)[C@H](CC(C)C)NC(=O)[C@H](CCCCN)NC(=O)[C@@H](N)CC/C=C/CC[C@@H](C(=O)O)NC(=O)[C@H](CCCCN)NC1=O)C(=O)N[C@@H](CCCCN)C(=O)N1CCC[C@@H]1C(=O)NCC(=O)N[C@@H](CCCCN)C(=O)N2`, for which the “fold change (FC)” value in [1], in data set [5] and in data set [9] was 2 in each case. Further, the result in data set [2], in data set [3] and in [7] was inactive. Further, the result in data set [4] and in data set [6] was Active. Further, the Activity entry in data set [8] is on record as “Non-Toxic”.

`CC(C)C[C@@H]1NC(=O)[C@H](CCCCN)NC(=O)CNC(=O)[C@H]2CCCN2C(=O)[C@H](CCCCN)NC(=O)[C@H](CC(C)C)NC(=O)[C@H](CCCCN)NC(=O)[C@@H]2CC/C=C\CC[C@H](NC(=O)[C@H](CCCCN)NC1=O)C(=O)N[C@@H](CCCCN)C(=O)N[C@H](C(=O)O)CC/C=C\CC[C@H](N)C(=O)N[C@@H](CCCCN)C(=O)N2`: the result in data set [2], in data set [3] and in data set [7] was inactive. The outcome in [4] and in data set [6] was Active. Besides, the Activity entry in data set [8] is reported as “Non-Toxic”.

One may read the MIC as the smallest concentration in the dilution series that meets the test's criterion for growth inhibition. As for `CC(C)C[C@H](NC(=O)[C@H](CCCCN)NC(=O)[C@H](CC(C)C)NC(=O)[C@H](CCCCN)NC(=O)[C@@H]1CC/C=C/CC[C@H](NC(=O)[C@H](CCCCN)NC(=O)[C@H](CC(C)C)NC(=O)[C@H](CCCCN)NC(=O)[C@@H](N)CC(C)C)C(=O)N[C@@H](CCCCN)C(=O)N2CCC[C@@H]2C(=O)NCC(=O)N[C@@H](CCCCN)C(=O)N1)C(=O)O`, the outcome in data set [10], in data set [11], in data set [4] and in [6] was Active. For the same compound, the MIC in data set [2] and in [3] was 8 µM (≈ 12.7 µg/mL) throughout. Further, the result in data set [7] was inactive. Also, the Activity entry in data set [8] is listed as “Non-Toxic”. Further, the remaining at 1.5 h in data set [12] (trypsin, read-out: Stability) was over 40%.

Regarding `CC(C)C[C@@H]1NC(=O)[C@H](CCCCN)NC(=O)[C@@H]2CCC/C=C\CC[C@H](NC(=O)[C@H](CCCCN)NC(=O)[C@H](CC(C)C)NC(=O)[C@H](CCCCN)NC(=O)[C@@H](N)CC/C=C/CCC[C@@H](C(=O)O)NC(=O)[C@H](CCCCN)NC1=O)C(=O)N[C@@H](CCCCN)C(=O)N1CCC[C@@H]1C(=O)NCC(=O)N[C@@H](CCCCN)C(=O)N2`, the “fold change (FC)” value in [1], in data set [5] and in data set [9] was 2 in each case. The outcome in [2], in [3] and in [7] was inactive. Further, the outcome in data set [4] and in data set [6] was Active. The Activity entry in data set [8] was “Non-Toxic”.

Consider `CC(C)C[C@H](NC(=O)[C@H](CCCCN)NC(=O)[C@H](CC(C)C)NC(=O)[C@H](CCCCN)NC(=O)[C@@H]1CCC/C=C/CC[C@H](NC(=O)[C@H](CCCCN)NC(=O)[C@H](CC(C)C)NC(=O)[C@H](CCCCN)NC(=O)[C@@H](N)CC(C)C)C(=O)N[C@@H](CCCCN)C(=O)N2CCC[C@@H]2C(=O)NCC(=O)N[C@@H](CCCCN)C(=O)N1)C(=O)O`, for which, in data set [13], the “fold change (FC)” value is “>=2”. The outcome in [7] was inactive. Besides, in [8], the Activity result is listed as “Non-Toxic”. The remaining at 1 h in data set [14] was under 10%.

For the compound `CC(C)C[C@@H]1NC(=O)[C@H](CCCCN)NC(=O)CNC(=O)[C@H]2CCCN2C(=O)[C@H](CCCCN)NC(=O)[C@H](CC(C)C)NC(=O)[C@H](CCCCN)NC(=O)[C@@H]2CC/C=C\CCC[C@H](NC(=O)[C@H](CCCCN)NC1=O)C(=O)N[C@@H](CCCCN)C(=O)N[C@H](C(=O)O)CC/C=C/CCC[C@H](N)C(=O)N[C@@H](CCCCN)C(=O)N2`, the “fold change (FC)” value in [1], in [5] and in data set [9] was 2 throughout. The result in [2], in data set [3] and in data set [7] was inactive. The result in [4] and in data set [6] was Active. Moreover, the Activity result in data set [8] is given as “Non-Toxic”. Besides, the Stability entry in data set [12] (1.5 h) is “Unstable”.

Consider `CC(C)C[C@H](NC(=O)[C@H](CCCCN)NC(=O)[C@@H]1CC/C=C/CC[C@H](NC(=O)[C@H](CCCCN)NC(=O)[C@@H](N)CC(C)C)C(=O)N[C@@H](CCCCN)C(=O)N[C@@H](CC(C)C)C(=O)N[C@@H](CCCCN)C(=O)N2CCCC2C(=O)NCC(=O)N[C@@H](CCCCN)C(=O)N[C@@H](CC(C)C)C(=O)N[C@@H](CCCCN)C(=O)N1)C(=O)O` (single isomer, unassigned), for which the result in [10] and in data set [11] was Active. Besides, the minimal inhibitory concentration (MIC) in data set [2] and in data set [3] was 8 µM (≈ 12.7 µg/mL) each time. Further, the “fold change (FC)” value in data set [13] is “>=2”. In addition, in data set [7], the result was inactive. Further, the Activity entry in data set [8] was “Non-Toxic”.

As to `CC(C)C[C@H](NC(=O)[C@H](CCCCN)NC(=O)[C@@H]1CCC/C=C/CC[C@H](NC(=O)[C@H](CCCCN)NC(=O)[C@@H](N)CC(C)C)C(=O)N[C@@H](CCCCN)C(=O)N[C@@H](CC(C)C)C(=O)N[C@@H](CCCCN)C(=O)N2CCCC2C(=O)NCC(=O)N[C@@H](CCCCN)C(=O)N[C@@H](CC(C)C)C(=O)N[C@@H](CCCCN)C(=O)N1)C(=O)O` (single isomer, unassigned), the MIC in [2] and in data set [3] was 8 µM (≈ 12.8 µg/mL) throughout. For the same compound, the “fold change (FC)” value in data set [13] is listed as “>=2”. Besides, the outcome in [7] was inactive. In addition, the Activity entry in data set [8] is “Non-Toxic”. Besides, the remaining at 1 h in [14] was under 10%.

Regarding `CC(C)C[C@@H]1NC(=O)[C@H](CCCCN)NC(=O)CNC(=O)C2CCCN2C(=O)[C@H](CCCCN)NC(=O)[C@H](CC(C)C)NC(=O)[C@H](CCCCN)NC(=O)[C@H](CC(C)C)NC(=O)[C@H](CCCCN)NC(=O)[C@@H](N)CC/C=C/CCC[C@@H](C(=O)O)NC(=O)[C@H](CCCCN)NC(=O)[C@H](CC(C)C)NC(=O)[C@H](CCCCN)NC1=O` (single isomer, unassigned), the result in data set [10], in [11] and in [15] was Active. The MIC in [2] and in data set [3] was 8 µM (≈ 12.8 µg/mL) in each case. In data set [13], the “fold change (FC)” value is “>=2”. Further, the outcome in [7] was inactive. The Activity result in data set [8] is listed as “Non-Toxic”. Also, in data set [14], the remaining at 1 h was under 10%.
